Measured values taken from ChEMBL document CHEMBL1145431, “Improved anti-osteoporosis potency and reduced endometrial membrane hyperplasia during hormone replacement therapy with estrogen-RGD peptide conjugates” (2007).
Where a SMILES comes first, the peptide text is derived from it. The star is where a group is joined. Succinyl(O17-estradiol) = C[C@]12CC[C@@H]3c4ccc(O)cc4CC[C@H]3[C@@H]1CC[C@@H]2OC(=O)CCC(=O)*; X2 = C[C@]12CC[C@@H]3c4ccc(OCC(=O)*)cc4CC[C@H]3[C@@H]1CCC2=O

Columns and labels:
Mus musculus [1] = assay: Effect on femur length in ovariectomized mouse at 0.1103 mmol/kg, ip once daily for 4 weeks; format: functional
In short: (§1)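 Female Kuiming mice (7 weeks, 30.7 ± 3.1 g) ovariectomized, sham group abdominorotomy. From day 5, i.p. once daily for 4 weeks at 110.3 × 10-3 mmol/kg in 0.5% CMC. Left femur cleaned, length measured, defatted in chloroform-methanol (2:1, 2 × 3 h), dried 120 °C 6 h for dry weight, ashed 800 °C 8 h. Mineral content = ash/dry weight. Ash dissolved in 6 N HCl and diluted. Ca by o-methylphenolphthalein complexone, P by molybdenum blue. Lungs and livers weighed directly.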

Mus musculus [2] = assay: Effect on serum calcium level in ovariectomized mouse at 0.1103 mmol/kg, ip once daily for 4 weeks; format: functional
In short: (§2)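 OVX Kuiming mice dosed i.p. daily for 4 weeks in 0.5% CMC. Blood taken retro-orbitally on the day after the last dose, stood 30 min, spun at 3000 g for 20 min, serum stored at -20 °C. Calcium by o-methylphenolphthalein complexone, phosphorus by molybdenum blue, ALP by activity with disodium phenylphosphate substrate.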

Mus musculus [3] = assay: Effect on phosphorus level in ovariectomized mouse at 0.1103 mmol/kg, ip once daily for 4 weeks; format: functional; in short: as §1
Mus musculus [4] = assay: Effect on mineral content in ovariectomized mouse at 0.1103 mmol/kg, ip once daily for 4 weeks; format: functional; in short: as §1
Mus musculus [5] = assay: Effect on uterus weight in ovariectomized mouse at 0.1103 mmol/kg, ip once daily for 4 weeks; format: functional
In short: (§3)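 Female Kuiming mice (7 weeks old, 30.7 ± 3.1 g), abdominal OVX under pentobarbital (40.0 mg/kg i.p.). From day 5 after surgery, i.p. injection once daily for 4 weeks, compound in aqueous 0.5% CMC prepared just before use. The day after the last dose, mice were anesthetized and killed, and lungs, livers, spleens and uteri were removed and weighed directly. n = 12, ANOVA, p < 0.05.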

Mus musculus [6] = assay: Effect on femur ash weight in ovariectomized mouse at 0.1103 mmol/kg, ip once daily for 4 weeks; format: functional; in short: as §1
Mus musculus [7] = assay: Increase in body weight in ovariectomized mouse at 0.1103 mmol/kg, ip once daily for 4 weeks; format: functional
In short: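 Female Kuiming mice (30.7 ± 3.1 g) underwent abdominal OVX; the sham group had abdominorotomy only. From day 5 after surgery, i.p. dosing once daily for 4 weeks at 110.3 × 10-3 mmol/kg in aqueous 0.5% CMC. Body weight was recorded on the day of the last administration.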

Mus musculus [8] = assay: Effect on serum phosphorus level in ovariectomized mouse at 0.1103 mmol/kg, ip once daily for 4 weeks; format: functional; in short: as §2
Mus musculus [9] = assay: Effect on lung weight in ovariectomized mouse at 0.1103 mmol/kg, ip once daily for 4 weeks; format: functional; in short: as §1
Mus musculus [10] = assay: Effect on liver weight in ovariectomized mouse at 0.110 mmol/kg, ip once daily for 4 weeks; format: functional; in short: as §1
Mus musculus [11] = assay: Effect on dry weight of femurs in ovariectomized mouse at 0.1103 mmol/kg, ip once daily for 4 weeks; format: functional, Femur; in short: as §1
Mus musculus [12] = assay: Effect on spleen weight in ovariectomized mouse at 0.1103 mmol/kg, ip once daily for 4 weeks; format: functional; in short: as §3
Mus musculus [13] = assay: Effect on serum ALP lavel in ovariectomized mouse at 0.1103 mmol/kg, ip once daily for 4 weeks; format: functional; in short: as §2
Mus musculus [14] = assay: Effect on calcium level in ovariectomized mouse at 0.1103 mmol/kg, ip once daily for 4 weeks; format: functional; in short: as §1
Mus musculus [15] = assay: Effect on liver weight in mouse at 0.1103 mmol/kg, po; format: functional
In short: (§4)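 Female Kuiming mice (7 weeks old, 30.7 ± 3.1 g) under abdominal OVX, sham group abdominorotomy only. From day 5 after surgery, dosed orally once daily for 4 weeks at 110.3 × 10-3 mmol/kg in 0.5% CMC (0.2 mL), vehicle group CMC alone. Blood drawn retro-orbitally, then left femur and organs removed under pentobarbital (40.0 mg/kg, i.p.).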

Mus musculus [16] = assay: Effect on serum calcium level in mouse at 0.1103 mmol/kg, po; format: functional
In short: (§5)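 Oral OVX Kuiming mouse model, dosed daily for 4 weeks at 110.3 × 10-3 mmol/kg in 0.5% CMC. Retro-orbital blood stood 30 min at room temperature and was spun at 3000 g for 20 min. Serum kept at -20 °C. Calcium read by o-methylphenolphthalein complexone, phosphorus by molybdenum blue, ALP by activity on disodium phenylphosphate substrate.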

Mus musculus [17] = assay: Effect on uterus weight in mouse at 0.1103 mmol/kg, po; format: functional
Mus musculus [18] = assay: Effect on serum phosphorous Concentration in mouse at 0.110 mmol/kg, po; format: functional; in short: as §5
Mus musculus [19] = assay: Effect on spleen weight in mouse at 0.1103 mmol/kg, po; format: functional; in short: as §4
Mus musculus [20] = assay: Effect on serum ALP level in mouse at 0.1103 mmol/kg, po; format: functional; in short: as §5
Mus musculus [21] = assay: Effect on lenght of femur in mouse at 0.110 mmol/kg, po; format: functional; in short: as §4
Mus musculus [22] = assay: Effect on femur ash weight in mouse at 0.1103 mmol/kg, po; format: functional; in short: as §4
Mus musculus [23] = assay: Effect on calcium level in mouse at 0.1103 mmol/kg, po; format: functional; in short: as §4
Mus musculus [24] = assay: Effect on lung weight in mouse at 0.1103 mmol/kg, po; format: functional; in short: as §4
Mus musculus [25] = assay: Effect on dry weight of femurs in mouse at 0.1103 mmol/kg, po; format: functional, Femur; in short: as §4
Mus musculus [26] = assay: Effect on phosphorus level in mouse at 0.110 mmol/kg, po; format: functional; in short: as §4

| Compound | Activity (Mus musculus [1]) [cm] | Activity (Mus musculus [2]) [mmol/L] | Activity (Mus musculus [3]) [%] | Ratio (Mus musculus [4]) | Activity (Mus musculus [5]) [mg] | Activity (Mus musculus [6]) [mg] | Activity (Mus musculus [7]) [g] | Activity (Mus musculus [8]) [mmol/L] | Activity (Mus musculus [9]) [mg] | Activity (Mus musculus [10]) [g] | Activity (Mus musculus [11]) [mg] | Activity (Mus musculus [12]) [mg] | Activity (Mus musculus [13]) [U/L] | Activity (Mus musculus [14]) [%] | other results |
| --- | --- | --- | --- | --- | --- | --- | --- | --- | --- | --- | --- | --- | --- | --- | --- |
| N=C(N)NCCC[C@H](N)C(=O)NCC(=O)N[C@@H](CC(=O)O)C(=O)N[C@@H](CO)C(=O)O | 1.617 | 2.01 | 24.888 | 0.396 | 71 | 27.8 | 34 | 1.603 | 168 | 1.295 | 59.8 | 138 | 36.643 | 43.48 |  |
| N=C(N)NCCC[C@H](N)C(=O)NCC(=O)N[C@@H](CC(=O)O)C(=O)N[C@@H](Cc1ccccc1)C(=O)O (H-RGDF-OH) | 1.62 | 2.012 | 24.585 | 0.423 | 69.8 | 22.5 | 33.3 | 1.599 | 163 | 1.413 | 60 | 134 | 35.643 | 43.815 |  |
| CC(C)[C@H](NC(=O)[C@H](CC(=O)O)NC(=O)CNC(=O)[C@@H](N)CCCNC(=N)N)C(=O)O (H-RGDV-OH) | 1.614 | 2.011 | 24.759 | 0.394 | 61.1 | 27.8 | 33.4 | 1.605 | 171 | 1.153 | 58.8 | 127 | 35.614 | 42.739 |  |
| C[C@]12CC[C@@H]3c4ccc(OCC(=O)N[C@@H](CCCNC(=N)N)C(=O)NCC(=O)N[C@@H](CC(=O)O)C(=O)N[C@@H](Cc5ccccc5)C(=O)O)cc4CC[C@H]3[C@@H]1CCC2=O (X2-RGDF-OH) | 1.639 | 2.008 | 24.588 | 0.462 | 55.8 | 24.7 | 34.5 | 1.602 | 179 | 1.458 | 65.9 | 140 | 32.407 | 49.55 |  |
| C[C@]12CC[C@@H]3c4ccc(OCC(=O)N[C@@H](CCCNC(=N)N)C(=O)NCC(=O)N[C@@H](CC(=O)O)C(=O)N[C@@H](CO)C(=O)O)cc4CC[C@H]3[C@@H]1CCC2=O (X2-RGDS-OH) | 1.634 | 2 | 24.399 | 0.438 | 63.3 | 22.6 | 32.9 | 1.604 | 173 | 1.347 | 66.9 | 129 | 32.371 | 47.613 |  |
| CC(C)[C@H](NC(=O)[C@H](CC(=O)O)NC(=O)CNC(=O)[C@H](CCCNC(=N)N)NC(=O)COc1ccc2c(c1)CC[C@@H]1[C@@H]2CC[C@]2(C)C(=O)CC[C@@H]12)C(=O)O (X2-RGDV-OH) | 1.628 | 2.008 | 24.75 | 0.429 | 51.9 | 21.9 | 34.1 | 1.602 | 168 | 1.389 | 63.9 | 131 | 32.229 | 47.173 |  |
| C[C@]12CC[C@@H]3c4ccc(O)cc4CC[C@H]3[C@@H]1CC[C@@H]2OC(=O)CCC(=O)N[C@@H](CCCNC(=N)N)C(=O)NCC(=O)N[C@@H](CC(=O)O)C(=O)N[C@@H](Cc1ccccc1)C(=O)O ({Succinyl(O17-estradiol)}-RGDF-OH) | 1.635 | 2.005 | 24.665 | 0.533 | 71.2 | 34.8 | 34.8 | 1.605 | 164 | 1.391 | 66 | 142 | 31.486 | 52.798 | Activity (Mus musculus [15]): 1.338 g; Activity (Mus musculus [16]): 2.04 mmol/L; Activity (Mus musculus [17]): 38.2 mg; Activity (Mus musculus [18]): 1.6 mmol/L; Activity (Mus musculus [19]): 142 mg; Activity (Mus musculus [20]): 35.511 U/L; Activity (Mus musculus [21]): 1.638 cm; Activity (Mus musculus [22]): 30 mg; Activity (Mus musculus [23]): 51.903%; Activity (Mus musculus [24]): 167 mg; Activity (Mus musculus [25]): 62.7 mg; Activity (Mus musculus [26]): 24.9% |
| C[C@]12CC[C@@H]3c4ccc(O)cc4CC[C@H]3[C@@H]1CC[C@@H]2O [ESTRADIOL] | 1.63 | 2.013 | 24.995 |  | 177.1 | 28.5 | 34.1 | 1.601 | 168 | 1.565 | 57.7 | 151 | 35.286 | 44.466 | Activity (Mus musculus [15]): 1.335 g; Activity (Mus musculus [16]): 2.02 mmol/L; Activity (Mus musculus [18]): 1.6 mmol/L; Activity (Mus musculus [19]): 141 mg; Activity (Mus musculus [20]): 37.705 U/L; Activity (Mus musculus [21]): 1.62 cm; Activity (Mus musculus [22]): 22.2 mg; Activity (Mus musculus [23]): 41.729%; Activity (Mus musculus [24]): 168 mg; Activity (Mus musculus [25]): 63.1 mg; Activity (Mus musculus [26]): 24.53% |
| C[C@]12CC[C@@H]3c4ccc(O)cc4CC[C@H]3[C@@H]1CCC2=O [ESTRONE] | 1.606 | 2.012 | 23.979 | 0.43 | 141.9 | 20.8 | 34.3 | 1.601 | 176 | 1.318 | 61.1 | 150 | 36.271 | 43.84 |  |
